Assay [1] has as its system P19. The assay is described as follows: Cytotoxicity against undifferentiated mouse P19 cells assessed as cell mass at 1 to 100 uM after 24 hrs by SRB assay relative to control. Format: functional. A digest of the protocol:
(§1)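 Cell mass by SRB assay in P19 cells (CRL-1825), either undifferentiated (P19SCs) or differentiated (P19dCs). Cells exposed to 1, 10 or 100 µM for 24, 48 or 72 h. Values expressed relative to untreated control. Means ± SD from at least 4 independent measurements, 6 repeats each. Significance vs control at p<0.05.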
Background: The SRB assay estimates cell density from bound dye.

Assay [2] concerns P19. The assay is described as follows: Cytotoxicity against differentiated mouse P19 cells assessed as cell mass at 1 to 100 uM after 24 hrs by SRB assay relative to control. It is filed as functional. In outline: as §1
Assay [3] relates to P19. The experiment in a line: Cytotoxicity against differentiated mouse P19 cells assessed as cell mass at 1 to 100 uM after 48 hrs by SRB assay relative to control. It is filed as functional. A digest of the protocol: as §1
For assay [4], the system named is P19. The experiment in a line: Cytotoxicity against undifferentiated mouse P19 cells assessed as metabolic activity at 1 to 100 uM after 24 hrs by resazurin assay relative to control. Format: functional. A digest of the protocol:
(§2)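 Metabolic activity by resazurin reduction in undifferentiated (P19SCs) or differentiated (P19dCs) P19 cells. Exposure to 1, 10 or 100 µM for 24, 48 or 72 h. Read-out relative to untreated control. Significance vs control at p<0.05.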
A general note: The colour change of resazurin is a common sign of viable cells or microbes.

In assay [5] the test system is P19. The experiment in a line: Cytotoxicity against undifferentiated mouse P19 cells assessed as metabolic activity at 1 to 100 uM after 48 hrs by resazurin assay relative to control. It is filed as functional. In outline:
as §2

Assay [6] relates to P19. The experiment in a line: Cytotoxicity against differentiated mouse P19 cells assessed as metabolic activity at 1 to 100 uM after 48 hrs by resazurin assay relative to control. Format: functional. A digest of the protocol: as §2
Assay [7] concerns P19. The assay is described as follows: Cytotoxicity against undifferentiated mouse P19 cells assessed as mitochondrial membrane potential at 100 uM after 24 hrs by TMRF dye based fluorescence assay relative to control. Format: functional. In outline: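 Undifferentiated (P19SCs) or differentiated (P19dCs) P19 cells incubated 24 or 72 h with 1 or 100 µM. Mitochondrial membrane potential and mitochondrial superoxide levels measured and expressed relative to untreated control. Means ± SD from 4 independent measurements, at least 4 repeats each. Significance at p<0.05.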

Assay [8] concerns the target T1, Hexokinase-2 (Homo sapiens) (UniProt P52789).
T1 sequence (whole entry): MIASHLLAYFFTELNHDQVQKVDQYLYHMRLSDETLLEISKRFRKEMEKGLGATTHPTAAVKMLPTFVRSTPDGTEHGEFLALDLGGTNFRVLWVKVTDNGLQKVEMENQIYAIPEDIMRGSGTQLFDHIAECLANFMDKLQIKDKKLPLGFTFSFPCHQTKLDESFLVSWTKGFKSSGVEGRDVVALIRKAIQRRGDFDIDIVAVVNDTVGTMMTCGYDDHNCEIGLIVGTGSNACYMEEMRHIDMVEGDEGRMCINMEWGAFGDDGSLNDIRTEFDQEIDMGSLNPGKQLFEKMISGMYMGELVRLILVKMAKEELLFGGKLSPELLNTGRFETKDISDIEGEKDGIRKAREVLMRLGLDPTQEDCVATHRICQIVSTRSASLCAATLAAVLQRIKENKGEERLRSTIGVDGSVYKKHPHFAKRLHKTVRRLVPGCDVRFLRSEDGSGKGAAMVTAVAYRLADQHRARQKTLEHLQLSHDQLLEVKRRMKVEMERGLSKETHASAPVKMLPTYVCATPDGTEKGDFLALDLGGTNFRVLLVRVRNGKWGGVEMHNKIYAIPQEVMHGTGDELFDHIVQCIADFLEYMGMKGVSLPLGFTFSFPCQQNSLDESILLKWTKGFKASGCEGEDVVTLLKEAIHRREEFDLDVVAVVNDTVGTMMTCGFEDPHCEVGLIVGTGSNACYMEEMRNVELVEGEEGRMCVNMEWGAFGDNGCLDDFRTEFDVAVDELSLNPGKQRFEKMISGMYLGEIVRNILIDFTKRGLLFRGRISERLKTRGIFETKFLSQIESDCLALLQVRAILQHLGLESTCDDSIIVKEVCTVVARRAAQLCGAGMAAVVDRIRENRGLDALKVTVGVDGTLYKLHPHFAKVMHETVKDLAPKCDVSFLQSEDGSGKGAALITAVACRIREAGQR
The assay is described as follows: Inhibition of recombinant human HK2 using [U-14C]-labeled glucose as substrate in presence of ATP and NADP by G6PD enzyme coupled spectrophotometric assay. Particulars: in the assay text read “glucose” for “[U-14C]-labeled glucose”. A digest of the protocol:
(§3)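 Coupled hexokinase assay at 340 nm following G6P-dependent NADP→NADPH conversion. Enzyme source is freshly prepared, centrifuged undifferentiated P19 lysate supernatant or recombinant human HKII. Buffer: 100 mM Tris-HCl pH 8.0, 0.5 mM EDTA, 10 mM MgCl2, 2 mM glucose, 0.1 mM NADP, 0.1 U/ml G6PD. Preincubated 10 min at 37°C; reaction started with 10 mM ATP. Means ± SD, 4 experiments, at least 4 repeats each.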

Assay [9] addresses T2, Hexokinase-2 (Mus musculus) (UniProt O08528).
T2 sequence (whole entry): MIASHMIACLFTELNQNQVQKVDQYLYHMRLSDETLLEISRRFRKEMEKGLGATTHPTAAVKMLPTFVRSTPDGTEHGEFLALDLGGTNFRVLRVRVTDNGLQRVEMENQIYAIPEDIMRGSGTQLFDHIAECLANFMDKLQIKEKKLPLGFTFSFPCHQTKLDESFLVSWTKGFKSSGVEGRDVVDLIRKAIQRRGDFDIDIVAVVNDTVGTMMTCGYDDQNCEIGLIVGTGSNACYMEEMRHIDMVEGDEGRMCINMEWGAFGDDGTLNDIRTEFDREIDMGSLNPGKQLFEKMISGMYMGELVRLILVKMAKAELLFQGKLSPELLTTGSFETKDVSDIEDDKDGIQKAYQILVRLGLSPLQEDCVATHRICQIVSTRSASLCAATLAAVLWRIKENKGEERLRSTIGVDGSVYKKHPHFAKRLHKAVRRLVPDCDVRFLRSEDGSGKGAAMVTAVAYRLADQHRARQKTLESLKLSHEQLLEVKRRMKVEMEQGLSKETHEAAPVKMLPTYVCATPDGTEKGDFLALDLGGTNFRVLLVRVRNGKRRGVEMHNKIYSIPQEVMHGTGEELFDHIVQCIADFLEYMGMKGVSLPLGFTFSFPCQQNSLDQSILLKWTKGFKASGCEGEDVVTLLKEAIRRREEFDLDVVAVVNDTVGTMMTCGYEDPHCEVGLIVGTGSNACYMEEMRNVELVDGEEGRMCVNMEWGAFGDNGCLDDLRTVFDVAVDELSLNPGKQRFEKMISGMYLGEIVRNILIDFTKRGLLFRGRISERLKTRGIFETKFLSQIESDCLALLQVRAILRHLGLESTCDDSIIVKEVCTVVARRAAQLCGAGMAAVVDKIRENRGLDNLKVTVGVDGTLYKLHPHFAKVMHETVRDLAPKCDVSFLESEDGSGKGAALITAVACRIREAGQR
The experiment in a line: Inhibition of HK2 isolated from mouse undifferentiated P19 cell lysates using [U-14C]-labeled glucose as substrate in presence of ATP and NADP by G6PD enzyme coupled spectrophotometric assay. Particulars: in the assay text read “glucose” for “[U-14C]-labeled glucose”. A digest of the protocol: as §3

Turning to `O=C(c1ccc2c(c1)C(=O)N(c1cccc(O)c1)C2=O)c1ccc2c(c1)C(=O)N(c1cccc(O)c1)C2=O`, the Activity with P19 [1] worked out at 103.3%; in the assay with P19 [2], 100%; with P19 [3], 102.2%; in the assay with P19 [4], 102.6%; in the assay with P19 [5], 76.5%; in the assay with P19 [6], 97.5%. Besides, the Activity in the assay on P19 [7] was 91%. Moreover, the inhibition entry in assay [8] and in [9] was “Dose-dependent effect” throughout.

(Values after ChEMBL document CHEMBL4002604, “Evaluation of biological properties of 3,3',4,4'-benzophenonetetracarboxylic dianhydride derivatives and their ability to inhibit hexokinase activity” (2017).)
